According to ChEMBL document CHEMBL3526139, “Clinical pharmacokinetics, metabolism, and drug-drug interaction of carfilzomib” (Drug Metab Dispos, 2013):

Experiments:
Cytochrome P450 2D6 = Cytochrome P450 2D6 (Homo sapiens, UniProt P10635); experiment: Inhibition of CYP2D6 in human liver microsomes using dextromethorphan as substrate after 5 mins by LC-MS/MS analysis; assay type: ADME
Method in brief: (§1)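 Pooled HLM from 16 donors were incubated at 37°C in duplicate with carfilzomib 0.01–10 µM and probe substrate at about its Km. Substrates were phenacetin, amodiaquine, diclofenac, S-mephenytoin, dextromethorphan, testosterone and midazolam. Protein was 0.1 mg/mL, or 0.05 mg/mL with midazolam. Reactions ran 5 min without preincubation, then were quenched with acetonitrile. Metabolites were measured by LC-MS/MS relative to 0.5% acetonitrile controls.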

Cytochrome P450 3A [1] = molecular target: T1, Cytochrome P450 3A (Homo sapiens, UniProt P08684+P20815+Q9HB55+P24462); experiment: Time-dependent inhibition of CYP3A in human liver microsomes assessed as midazolam 1'-hydroxylation using midazolam as substrate by LC-MS/MS analysis in presence of NADPH; assay type: ADME
Method in brief: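 HLM (1.25 mg/mL for midazolam) were preincubated in duplicate with carfilzomib 0, 0.5, 1, 3, 5, 8 µM plus an NADPH-generating system for 0–30 min. Mixtures were diluted 25-fold into pH 7.4 phosphate/MgCl2/EDTA buffer containing midazolam 40 µM and NADPH system for 5 min. Residual activity by LC-MS/MS gave KI and kinact.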

Plasma = experiment: Drug metabolism in plasma of human multiple myeloma patient assessed as morpholino-hPhe-Leu-Phe-Leu-diol metabolite formation at 15 mg/m'2, iv administered as single dose measured within first 30 mins after end of drug infusion by LC-MS/MS analysis; assay type: ADME, organism-based; conditions: in vivo, 0.5 h
Method in brief: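 Patients with multiple myeloma received a single 15 mg/m2 carfilzomib dose. Plasma was sampled pre-dose, at end of infusion, at 5, 15, 30 min and at 1, 1.5, 2, 4, 6, 24 h. Samples were protein-precipitated and analyzed by LC-MS/MS (metabolites 0.500–500 ng/mL) with deuterated internal standards.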

Cytochrome P450 2C19 = Cytochrome P450 2C19 (Homo sapiens, UniProt P33261); experiment: Drug metabolism in pooled human hepatocytes assessed as disapperance rate at 1 uM by LC-MS/MS analysis in presence of 10 uM CYP2C19 inhibitor (+)-N-3-benzylnirvanol; assay type: ADME, cell-based, Hepatocyte
Method in brief: (§2)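 Pooled human hepatocytes in suspension (~0.5 x 10^6 viable cells/mL) were incubated with 1 µM carfilzomib at 37°C under 5% CO2, with or without isoform-selective CYP chemical inhibitors. Reactions were quenched with acetonitrile at 0, 15, 30, 60 and 120 min. Carfilzomib was quantified by non-validated LC-MS/MS after protein precipitation.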

Hepatocyte = experiment: Cytotoxicity against human hepatocytes assessed as cell viability by MTT assay; assay type: cell-based
Method in brief: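 MTT viability assay in cultured human hepatocytes from 3 donors after 3 days of carfilzomib exposure (0.1, 0.5, 2.5 µM) with daily medium and compound renewal. Solvent control was 0.08% DMSO.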

CYP3A = CYP3A (Homo sapiens, UniProt P08684+P20815+P24462+Q9HB55); experiment: Inhibition of CYP3A in human liver microsomes assessed as substrate metabolite formation using testosterone as substrate measured after 5 mins by LC-MS/MS analysis; assay type: ADME; conditions: probe testosterone; method in brief: as §1
CYP1A2 = experiment: Decrease in CYP1A2 gene expression in human hepatocytes at 2.5 uM after 3 days by qPCR analysis; assay type: ADME, cell-based, Hepatocyte
Method in brief: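 Hepatocytes were treated 3 days with carfilzomib (0.1–2.5 µM) or 0.08% DMSO, renewed daily. CYP3A mRNA was measured in 3 donors and CYP1A2 mRNA in one additional donor, both by qPCR. Values are triplicate means relative to DMSO.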

[2] = Drug metabolism in pooled human hepatocytes assessed as disapperance rate at 1 uM by LC-MS/MS analysis; assay type: ADME, cell-based, Hepatocyte; method in brief: as §2
[3] = Plasma clearance in human patient with relapsed solid tumor at 20 mg/m'2, iv administered over 2 to 10 mins on days 1, 2, 8, 9, 15 and 16 of 28-day cycle measured on day 1 of cycle 1 by LC-MS/MS analysis; assay type: ADME, organism-based
Method in brief: (§3)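 Patients with relapsed solid tumors (n=3) received carfilzomib IV at 20 mg/m2. Plasma was sampled on Days 1 and 16 of Cycle 1 before dosing, at end of administration, and at 5, 15, 30 min and 1, 2, 4 h after. Samples underwent solid phase extraction and LC-MS/MS with d10-carfilzomib internal standard over 0.100–200 ng/mL. Parameters were derived noncompartmentally (constant IV infusion model) from actual elapsed time from infusion start.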

Cytochrome P450 1A2 = molecular target: T2, Cytochrome P450 1A2 (Homo sapiens, UniProt P05177); experiment: Inhibition of CYP1A2 in human liver microsomes using phenacetin as substrate after 5 mins by LC-MS/MS analysis; assay type: ADME; method in brief: as §1
T2 sequence (P05177 whole entry): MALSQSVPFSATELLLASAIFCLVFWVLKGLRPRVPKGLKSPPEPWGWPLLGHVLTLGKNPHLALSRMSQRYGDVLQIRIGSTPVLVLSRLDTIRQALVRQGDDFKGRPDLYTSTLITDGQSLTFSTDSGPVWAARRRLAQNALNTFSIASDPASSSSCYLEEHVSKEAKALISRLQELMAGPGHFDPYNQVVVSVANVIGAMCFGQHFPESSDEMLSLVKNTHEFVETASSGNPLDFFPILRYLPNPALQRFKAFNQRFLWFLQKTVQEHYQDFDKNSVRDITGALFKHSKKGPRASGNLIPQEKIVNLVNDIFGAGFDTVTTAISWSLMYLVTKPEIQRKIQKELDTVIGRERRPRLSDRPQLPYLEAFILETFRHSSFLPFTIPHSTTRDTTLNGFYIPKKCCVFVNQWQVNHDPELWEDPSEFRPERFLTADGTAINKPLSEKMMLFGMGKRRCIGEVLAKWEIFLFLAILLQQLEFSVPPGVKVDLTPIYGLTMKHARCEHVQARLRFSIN

[4] = AUC infinity in human patient with relapsed solid tumor at 20 mg/m'2, iv administered on days 1, 2, 8, 9, 15 and 16 of 28-day cycle over 2 to 10 mins measured on day 16 of cycle 1 by LC-MS/MS analysis; assay type: ADME, organism-based; design: time infinity, route intravenous; conditions: plasma; method in brief: as §3
Cytochrome P450 3A [5] = molecular target: T1, Cytochrome P450 3A; experiment: Time-dependent inhibition of CYP3A in human liver microsomes preincubated for 30 mins with carfilzomib by LC-MS/MS analysis; assay type: ADME; conditions: microsomes
Method in brief: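 Pooled HLM (16 donors) given carfilzomib 0.01–10 µM in duplicate at 37°C with a 30-min preincubation before probe substrate was added. Substrate was set near Km (testosterone Km 100 µM; midazolam Km 3.8 µM). Protein was 0.1 mg/mL, or 0.05 mg/mL with midazolam. Metabolite formation was read by LC-MS/MS after 5 min and expressed relative to 0.5% acetonitrile controls to give IC50.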

[6] = Drug excretion in urine of iv dosed human patient with relapsed and refractory hematological malignancies assessed as morpholino-hPhe-Leu metabolite formation administered on days 1, 2, 8, 9, 15 and 16 of 28-day cycle over 2 to 10 mins by LC-MS/MS analysis; assay type: ADME, organism-based; conditions: in vivo

Chain of Cytochrome P450 2D6 (P10635 whole entry): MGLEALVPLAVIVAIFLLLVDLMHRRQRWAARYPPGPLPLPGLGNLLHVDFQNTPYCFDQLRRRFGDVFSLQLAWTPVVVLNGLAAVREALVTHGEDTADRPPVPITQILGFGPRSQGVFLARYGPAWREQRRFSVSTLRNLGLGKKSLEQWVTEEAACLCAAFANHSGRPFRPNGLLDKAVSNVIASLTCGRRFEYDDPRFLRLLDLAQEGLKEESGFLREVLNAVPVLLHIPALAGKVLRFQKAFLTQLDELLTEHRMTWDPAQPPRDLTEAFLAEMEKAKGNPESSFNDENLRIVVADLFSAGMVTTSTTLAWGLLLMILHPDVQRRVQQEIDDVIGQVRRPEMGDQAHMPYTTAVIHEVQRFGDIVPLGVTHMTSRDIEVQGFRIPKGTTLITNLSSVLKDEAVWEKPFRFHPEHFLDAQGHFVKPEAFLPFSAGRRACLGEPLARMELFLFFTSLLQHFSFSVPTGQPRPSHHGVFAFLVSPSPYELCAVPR
Chain of Cytochrome P450 2C19 (P33261 whole entry, canonical isoform): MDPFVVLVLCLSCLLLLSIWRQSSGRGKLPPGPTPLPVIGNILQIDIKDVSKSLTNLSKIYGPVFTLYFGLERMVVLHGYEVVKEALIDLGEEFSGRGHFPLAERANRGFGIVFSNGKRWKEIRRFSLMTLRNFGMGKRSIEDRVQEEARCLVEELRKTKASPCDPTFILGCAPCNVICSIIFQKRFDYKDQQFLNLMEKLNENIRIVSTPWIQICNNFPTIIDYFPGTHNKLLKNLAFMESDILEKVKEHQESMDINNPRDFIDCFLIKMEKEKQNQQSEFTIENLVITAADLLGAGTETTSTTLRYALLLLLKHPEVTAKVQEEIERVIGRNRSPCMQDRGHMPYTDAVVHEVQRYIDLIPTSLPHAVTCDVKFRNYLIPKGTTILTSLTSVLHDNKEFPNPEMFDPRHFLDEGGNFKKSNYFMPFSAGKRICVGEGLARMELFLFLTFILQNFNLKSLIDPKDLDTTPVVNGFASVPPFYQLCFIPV

For `CC(C)C[C@H](NC(=O)[C@H](CCc1ccccc1)NC(=O)CN1CCOCC1)C(=O)N[C@@H](Cc1ccccc1)C(=O)N[C@@H](CC(C)C)C(=O)[C@@]1(C)CO1` [CARFILZOMIB], the IC50 (Cytochrome P450 2D6) was greater than 10 µM, the “inhibition (INH)” value (Cytochrome P450 3A [1]) was “Active” and the Drug metabolism (Plasma) was “metabolite_detected”. The Drug metabolism (Cytochrome P450 2C19) was 0.016 min⁻¹, the Activity (Hepatocyte) was “Non-toxic” and the IC50 at 5 min (CYP3A) was greater than 10 µM. For the same molecule, the inhibition at 72 h, 2.5 µM (CYP1A2) was 40%, the Drug metabolism [2] was 0.015 min⁻¹ and the clearance [3] was 2430 mL/min. For the same molecule, the IC50 (Cytochrome P450 1A2) was greater than 10 µM, the AUC(0-inf) [4] was 301 ng·h/mL and the “inhibition (INH)” value (Cytochrome P450 3A [5]) was “Dose-dependent effect”. The Drug excretion [6] was “metabolite_detected”.
